This note sets out measurements from ChEMBL document CHEMBL1124102, “Synthesis and biodistribution of 99mTc-labeled piperidinyl bis(aminoethanethiol) complexes: potential brain perfusion imaging agents for single photon emission computed tomography” (J Med Chem, 1988).

Assay [1] has as its system Rattus norvegicus. Kind of assay: Brain Uptake of compound was measured after 2 min of administration. Type of assay: functional, organism-based. The method in brief:
(§1)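 Tc-99m complex injected into rats, three per time point. At set times, 1 mL blood was drawn by cardiac puncture and the animal was killed by cardiectomy. Organs were excised, weighed and gamma-counted. Percent dose per organ came from comparing tissue counts with dilutions of the injected dose, reported as the mean with the range across the three rats.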

Assay [2] can be described thus: Ratio of brain dose per gram to the blood dose per gram measured at 15 min. Type of assay: functional, tissue-based. The method in brief:
(§2)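 Rats (three per time point) were given the Tc-99m complex, then sampled by cardiac puncture, killed, and had organs excised and gamma-counted against injected-dose dilutions. Percent dose/organ was converted to percent dose/gram using mean organ weights (brain 1.65 g; blood 18 g). The ratio is (brain dose/gram)/(blood dose/gram).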

The nature of assay [3]: Ratio of brain dose per gram to the blood dose per gram measured at 2 min. The format is functional, tissue-based. The method in brief:
as §2

Assay [4] deals with Rattus norvegicus. The assay can be described thus: Brain Uptake of compound was measured after 15 min of administration. The format is functional, organism-based. The method in brief:
as §1

Turning to “Tc-labeled 3,3,10,10-tetramethyl-6-(2,6-dimethylhexahydro-1-pyridinylmethyl)-1-acetone2,11-dithia-5-azonia-8-azatricyclo[6.3.0.01,5]undecane (isomer)”, the Uptake value amounted to 1.19 with Rattus norvegicus [1] and 0.54 in the assay on Rattus norvegicus [4]. Further, the results for the Ratio in assay [2] and in assay [3] were 2.07 and 1.98, respectively.

With “Tc-labeled 3,3,10,10-tetramethyl-6-(2-methylhexahydro-1-pyridinylmethyl)-1-acetone2,11-dithia-5-azonia-8-azatricyclo[6.3.0.01,5]undecane”, the Uptake value in the assay on Rattus norvegicus [1] amounted to 0.61; in the assay on Rattus norvegicus [4] it was 0.35. The values for the Ratio in assay [2] and in assay [3] were 1.84 and 1.06, respectively.

With “Tc-labeled 3,3,10,10-tetramethyl-6-(2-methylhexahydro-1-pyridinylmethyl)-1-acetone2,11-dithia-5-azonia-8-azatricyclo[6.3.0.01,5]undecane (isomer)”, the Uptake value was found to be 1.8 with Rattus norvegicus [1] and 0.54 with Rattus norvegicus [4]. Also, the Ratio came to 3.84 in assay [2] and 4.96 in assay [3].
